In brackets after ≈: the same amount, converted by molar mass. Activity calls are given as the source filed them. No cut-off for these calls is given here.
Tests used:
[1] = system: Mycobacterium tuberculosis; assay: Inhibition of Mycobacterium tuberculosis MenA using [3H]farnesyl and DHNA as substrate at 100 uM after 2 hrs
Outline: (§1)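 Membrane fraction from mid-log cultures in 7H9/OADC, washed in saline, sonicated in MOPS pH 8/sucrose/MgCl2/2-mercaptoethanol buffer, spun 15,000 g then 200,000 g; the fraction was the enzyme source. DHNA (500 μM stock), MgCl2, 0.1% CHAPS, Tris pH 8, farnesyl diphosphate (200 μM stock) and inhibitor, 2 h at 37 °C. Quenched with 0.1 M AcOH/MeOH, extracted with hexanes, DMMK measured.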

[2] = system: Mycobacterium tuberculosis; assay: Antibacterial activity against Mycobacterium tuberculosis H37Rv ATCC 27294 by microplate alamar blue assay; type: functional
Outline: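 Colorimetric microplate assay run under aerobic conditions; growth scored by the colour change of resazurin. Compounds showing at least 90% inhibition in a preliminary screen were retested at lower concentrations to give the MIC.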

Staphylococcus aureus [3] = assay: Inhibition of Staphylococcus aureus MenA using [3H]farnesyl and DHNA as substrate at 100 uM after 2 hrs; outline: as §1
[4] = system: Mycobacterium tuberculosis; assay: Antibacterial activity against non-replicating Mycobacterium tuberculosis H37Rv ATCC 27294 by low oxygen recovery assay; type: functional
Escherichia coli [5] = assay: Growth inhibition of Escherichia coli Seattle ATCC 25922 at 5 to 10 ug/ml by microplate alamar blue assay in presence of 50 uM VK2; type: functional, organism-based
Outline: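 E. coli grown with inhibitor under anaerobic conditions; rescue tested by supplementing with menaquinone (VK2, 50 μM).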

Escherichia coli [6] = assay: Growth inhibition of Escherichia coli Seattle ATCC 25922 at 5 to 10 ug/ml by microplate alamar blue assay; type: functional, organism-based
[7] = Inhibition of Mycobacterium tuberculosis MenA using [3H]farnesyl and DHNA as substrate after 2 hrs; outline: as §1
Staphylococcus aureus [8] = assay: Antibacterial activity against Staphylococcus aureus Seattle 1945 ATCC 25923 by agar plate diffusion method; type: functional

| SMILES | inhibition [1] | MIC [2] | inhibition (Staphylococcus aureus [3]) | MIC [4] | growth inhibition (GI) (Escherichia coli [5]) | growth inhibition (GI) (Escherichia coli [6]) | IC50 [7] | MIC (Staphylococcus aureus [8]) |
| --- | --- | --- | --- | --- | --- | --- | --- | --- |
| CCCCCC[C@H](O)CN1CCC(COc2cccc(C(=O)c3ccc(Cl)cc3)c2)CC1 | Active | 12.5 µg/mL (≈ 27.3 µM) | inactive | 4.91 µg/mL (≈ 10.7 µM) | inactive | Active | 16 µM | > 60 µg/mL |
| CCCCCCC[C@@H](OC(N)=O)c1cccc(CN2CCC(COc3ccc(C(=O)c4ccc(Cl)cc4)c(Cl)c3)CC2)c1 | Active | 12.5 µg/mL (≈ 20 µM) | inactive | 4.93 µg/mL (≈ 7.88 µM) | inactive | Active | 20 µM | > 60 µg/mL |
| CCCCCCC[C@@H](O)c1cccc(CN2CCC(COc3ccc(/C(=N\OC)c4ccc(Cl)cc4)c(Cl)c3)CC2)c1 | Active | 12.5 µg/mL (≈ 20.4 µM) | inactive | 5.54 µg/mL (≈ 9.06 µM) | inactive | Active | 15 µM | > 60 µg/mL |
| CCCCCC[C@@H](O)CN1CCC(COc2cccc(C(=O)c3ccc(Cl)cc3)c2)CC1 | Active | 6.2 µg/mL (≈ 13.5 µM) | inactive | 5.59 µg/mL (≈ 12.2 µM) | inactive | Active | 9 µM | > 60 µg/mL |
| CCCC[C@H](O)CN1CCC(COc2ccc(C(=O)c3ccc(Cl)cc3)c(Cl)c2)CC1 | Active | 1.5 µg/mL (≈ 3.23 µM) | inactive | 1.43 µg/mL (≈ 3.08 µM) | inactive | Active | 4.5 µM | > 60 µg/mL |
| CCCC[C@H](O)CN1CCC(COc2cccc(C(=O)c3ccc(Cl)cc3)c2)CC1 | Active | 12.5 µg/mL (≈ 29.1 µM) | inactive | 5.59 µg/mL (≈ 13 µM) | inactive | Active | 7.5 µM | > 60 µg/mL |
| CCCCCCC[C@@H](OC(N)=O)c1cccc(CN2CCC(COc3cccc(C(=O)c4ccc(Cl)cc4)c3)CC2)c1 | Active | 12.5 µg/mL (≈ 21.1 µM) | inactive | 4.93 µg/mL (≈ 8.34 µM) | inactive | Active | 15 µM | > 60 µg/mL |
| CCCCCC[C@@H](CN1CCC(COc2cccc(C(=O)c3ccc(Cl)cc3)c2)CC1)OC(N)=O | Active | 12.5 µg/mL (≈ 24.9 µM) | inactive | 2.94 µg/mL (≈ 5.87 µM) | inactive | Active | 9 µM | > 60 µg/mL |
| CCCCC(CN1CCC(COc2ccc(C(=O)c3ccc(Cl)cc3)c(Cl)c2)CC1)OC(N)=O (racemic) | Active | 3.25 µg/mL (≈ 6.4 µM) | inactive | 2.83 µg/mL (≈ 5.58 µM) | inactive | Active | 7.5 µM | > 60 µg/mL |
| CCCCCC[C@@H](O)CN1CCC(COc2ccc(C(=O)c3ccc(Cl)cc3)c(Cl)c2)CC1 | Active | 6.25 µg/mL (≈ 12.7 µM) | inactive | 5.2 µg/mL (≈ 10.6 µM) | inactive | Active | 9.5 µM | > 60 µg/mL |
| CCCCCC[C@H](O)CN1CCC(COc2ccc(C(=O)c3ccc(Cl)cc3)c(Cl)c2)CC1 | Active | 1.5 µg/mL (≈ 3.05 µM) | inactive | 1.43 µg/mL (≈ 2.9 µM) | inactive | Active | 3.5 µM | > 60 µg/mL |
| CCCCCCC[C@H](OC(N)=O)c1cccc(CN2CCC(COc3ccc(C(=O)c4ccc(Cl)cc4)c(Cl)c3)CC2)c1 | Active | 12.5 µg/mL (≈ 20 µM) | inactive | 2.93 µg/mL (≈ 4.68 µM) | inactive | Active | 20 µM | > 60 µg/mL |
| CCCC[C@@H](O)CN1CCC(COc2ccc(C(=O)c3ccc(Cl)cc3)c(Cl)c2)CC1 | Active | 6.25 µg/mL (≈ 13.5 µM) | inactive | 2.85 µg/mL (≈ 6.14 µM) | inactive | Active | 7.5 µM | > 60 µg/mL |
| COc1ccc(CCN[C@@H](CO)c2cccc(COc3cccc(C(=O)c4ccc(Cl)cc4)c3)c2)cc1 | Active | 12.5 µg/mL (≈ 24.2 µM) | inactive | 3 µg/mL (≈ 5.81 µM) | inactive | Active | 14 µM | > 60 µg/mL |
| CCCCCCC[C@@H](O)c1cccc(CN2CCC(COc3cccc(/C(=N\OC)c4ccc(Cl)cc4)c3)CC2)c1 | Active | 6.25 µg/mL (≈ 10.8 µM) | inactive | 1.43 µg/mL (≈ 2.48 µM) | inactive | Active | 15 µM | > 60 µg/mL |
| COc1ccc(CCN[C@H](CO)c2cccc(COc3cccc(C(=O)c4ccc(Cl)cc4)c3)c2)cc1 | Active | 12.5 µg/mL (≈ 24.2 µM) | inactive | 3 µg/mL (≈ 5.81 µM) | inactive | Active | 17 µM | > 60 µg/mL |
| CCCCCC[C@@H](CN1CCC(COc2ccc(/C(=N\OC)c3ccc(Cl)cc3)c(Cl)c2)CC1)OC(N)=O | Active | 1.5 µg/mL (≈ 2.66 µM) | inactive | 1.4 µg/mL (≈ 2.48 µM) | inactive | Active | 1.5 µM | > 60 µg/mL |
| CO[C@H]1/C=C/O[C@@]2(C)Oc3c(C)c(O)c4c(O)c(c(/C=N/N5CCN(C)CC5)c(O)c4c3C2=O)NC(=O)/C(C)=C\C=C\[C@H](C)[C@H](O)[C@@H](C)[C@@H](O)[C@@H](C)[C@H](OC(C)=O)[C@@H]1C [RIFAMPIN] | – | 0.07 µg/mL (≈ 0.0851 µM) | – | – | – | – | – | – |
| CCCCCCC[C@@H](O)c1cccc(CN2CCC(COc3cccc(C(=O)c4ccc(Cl)cc4)c3)CC2)c1 | Active | 12.5 µg/mL (≈ 22.8 µM) | inactive | 1.46 µg/mL (≈ 2.66 µM) | inactive | Active | 20 µM | > 60 µg/mL |
| NNC(=O)c1ccncc1 [ISONIAZID] | – | 0.03 µg/mL (≈ 0.219 µM) | – | > 128 µg/mL | – | – | – | – |
| CCCCCCC[C@H](OC(N)=O)c1cccc(CN2CCC(COc3cccc(C(=O)c4ccc(Cl)cc4)c3)CC2)c1 | Active | 12.5 µg/mL (≈ 21.1 µM) | inactive | 4.93 µg/mL (≈ 8.34 µM) | inactive | Active | 20 µM | > 60 µg/mL |
| CCCCCCC[C@@H](O)c1cccc(CN2CCC(COc3ccc(C(=O)c4ccc(Cl)cc4)c(Cl)c3)CC2)c1 | Active | 12.5 µg/mL (≈ 21.5 µM) | inactive | 1.46 µg/mL (≈ 2.51 µM) | inactive | Active | 15 µM | > 60 µg/mL |
| CCCC[C@@H](O)CN1CCC(COc2cccc(C(=O)c3ccc(Cl)cc3)c2)CC1 | Active | 6.2 µg/mL (≈ 14.4 µM) | inactive | 4.91 µg/mL (≈ 11.4 µM) | inactive | Active | 17 µM | > 60 µg/mL |
